Test [1] addresses T1, Adenosine receptor A3 (Homo sapiens) (UniProt P0DMS8).
T1 sequence (whole entry): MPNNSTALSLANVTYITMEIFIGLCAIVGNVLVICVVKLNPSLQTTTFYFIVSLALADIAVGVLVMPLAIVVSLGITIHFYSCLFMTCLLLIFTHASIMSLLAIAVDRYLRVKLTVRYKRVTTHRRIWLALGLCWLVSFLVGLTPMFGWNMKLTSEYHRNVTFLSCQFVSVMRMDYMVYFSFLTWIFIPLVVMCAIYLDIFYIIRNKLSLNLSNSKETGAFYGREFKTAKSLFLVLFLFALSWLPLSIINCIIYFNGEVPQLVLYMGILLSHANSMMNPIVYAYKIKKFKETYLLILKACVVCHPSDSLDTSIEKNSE
Kind of test: Displacement of [3H]-MRE-3008-F20 from human adenosine A3 receptor expressed in CHO cells at 1 uM after 120 mins by liquid scintillation counting. Type of test: cell-based. The method, boiled down: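 Membranes from hA3-CHO cells in 50 mM Tris HCl, 10 mM MgCl2, 1 mM EDTA, pH 7.4, pretreated with adenosine deaminase (2 IU/mL, 30 min, 37 °C). Incubation 120 min at 4 °C. Non-specific binding with unlabelled MRE3008F20. GF/B filtration.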

Test [2] addresses T2, Adenosine receptor A2b (Homo sapiens, UniProt P29275).
T2 sequence (P29275 whole entry): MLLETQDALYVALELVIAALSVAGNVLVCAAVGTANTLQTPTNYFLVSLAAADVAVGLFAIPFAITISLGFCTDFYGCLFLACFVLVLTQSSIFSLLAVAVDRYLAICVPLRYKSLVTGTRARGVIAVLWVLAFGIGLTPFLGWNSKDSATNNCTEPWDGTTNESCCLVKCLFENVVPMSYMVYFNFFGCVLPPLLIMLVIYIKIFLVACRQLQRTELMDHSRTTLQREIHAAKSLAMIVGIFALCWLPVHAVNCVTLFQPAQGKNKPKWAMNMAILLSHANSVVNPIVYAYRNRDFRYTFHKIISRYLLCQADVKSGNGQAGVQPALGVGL
Type of test: functional, cell-based, CHO.

In test [3] the target is T3, Adenosine receptor A1 (Homo sapiens) (UniProt P30542).
T3 sequence (whole entry): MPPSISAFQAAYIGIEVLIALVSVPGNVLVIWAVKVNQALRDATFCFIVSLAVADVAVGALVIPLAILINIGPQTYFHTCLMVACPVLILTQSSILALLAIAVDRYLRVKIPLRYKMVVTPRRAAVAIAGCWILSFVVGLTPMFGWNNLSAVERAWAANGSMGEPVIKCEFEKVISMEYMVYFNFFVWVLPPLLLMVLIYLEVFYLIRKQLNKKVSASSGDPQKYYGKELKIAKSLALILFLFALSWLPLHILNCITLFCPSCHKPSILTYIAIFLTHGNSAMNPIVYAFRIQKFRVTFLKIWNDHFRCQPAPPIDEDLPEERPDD
Kind of test: Displacement of [3H]-DPCPX from human adenosine A1 receptor expressed in CHO cells at 1 uM after 120 mins by liquid scintillation counting. Type of test: cell-based. The method, boiled down:
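Percent inhibition at a single concentration of 1 nM [3H]DPCPX binding to hA1-CHO membranes in 50 mM Tris HCl, pH 7.4. Membranes were pretreated with 2 IU/mL adenosine deaminase for 30 min at 37 °C. Incubation was 120 min at 25 °C, and bound label was separated by GF/B glass-fibre filtration.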
In general terms: Loss of bound radioactivity is the signal in a displacement assay; it reports binding, not function.

The target in test [4] is T4, Adenosine receptor A2a (Homo sapiens, UniProt P29274). Kind of test: Displacement of [3H]-ZM 241385 from human adenosine A2A receptor expressed in CHO cells after 60 mins by liquid scintillation counting. Type of test: cell-based.
T4 sequence (P29274 whole entry): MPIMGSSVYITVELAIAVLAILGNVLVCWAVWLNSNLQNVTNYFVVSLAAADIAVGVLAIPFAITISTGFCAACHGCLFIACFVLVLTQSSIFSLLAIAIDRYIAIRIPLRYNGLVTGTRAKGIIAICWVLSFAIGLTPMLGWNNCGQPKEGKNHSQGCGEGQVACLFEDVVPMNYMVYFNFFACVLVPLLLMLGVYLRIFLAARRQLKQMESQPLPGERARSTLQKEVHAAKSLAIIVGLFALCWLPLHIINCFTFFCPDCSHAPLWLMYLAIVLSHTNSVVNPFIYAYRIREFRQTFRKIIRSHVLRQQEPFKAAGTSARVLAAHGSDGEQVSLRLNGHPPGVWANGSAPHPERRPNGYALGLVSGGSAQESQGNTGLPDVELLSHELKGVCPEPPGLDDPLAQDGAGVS
The target in the next test is T5, Adenosine receptor A1 (Homo sapiens, UniProt P30542).
T5 sequence (P30542 whole entry): T3 sequence (whole entry)
Put plainly: Displacement of [3H]-DPCPX from human adenosine A1 receptor expressed in CHO cells after 120 mins by liquid scintillation counting. Type of test: cell-based.

Test [5] concerns the target T6, Adenosine receptor A3 (Homo sapiens, UniProt P0DMS8).
T6 sequence (P0DMS8 whole entry): T1 sequence (whole entry)
Kind of test: Displacement of [3H]-MRE-3008-F20 from human adenosine A3 receptor expressed in CHO cells after 120 mins by liquid scintillation counting. Type of test: cell-based.

Test [6] addresses Adenosine receptor A2B (Homo sapiens) (UniProt P29275). To be noted: CHO, at 1 µM.
The target of test [7] is T4, Adenosine receptor A2a. Kind of test: Displacement of [3H]-ZM 241385 from human adenosine A2A receptor expressed in CHO cells at 1 uM after 60 mins by liquid scintillation counting. Type of test: cell-based.
The target of test [8] is T6, Adenosine receptor A3. Put plainly: Antagonist activity at human adenosine A3 receptor expressed in forskolin-stimulated CHO cells assessed as inhibition of Cl-IB-MECA-induced cAMP production by competition protein binding assay. Type of test: functional, cell-based. The method, boiled down: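 CHO cells stably expressing human A3 receptor were harvested with dilute trypsin and preincubated for 10 min at 37 °C in pH 7.4 buffer with 2 IU/mL adenosine deaminase and the phosphodiesterase inhibitor Ro 20-1724. Antagonism of 100 nM Cl-IB-MECA was run with forskolin present. The reaction was stopped with cold 6% TCA and extracted with ether. cAMP was read against [3H]cAMP and bovine adrenal binding protein. IC50 came from sigmoid fitting.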
For orientation: cAMP levels reflect the balance of adenylyl cyclase and phosphodiesterase activity.

The target in test [9] is T2, Adenosine receptor A2b. Kind of test: biochemical.

Some results are limits rather than exact numbers.

For `Cn1ncc2nc(N3CCOCC3)n3nc(-c4ccco4)nc3c21`, the inhibition (as a rule, how much of the control response was suppressed) in test [1] came out at 1%; in [3] it was 6%; in test [6] it was 4%; at Adenosine receptor A2a [7], 4%. Also, the IC50 – broadly, the point on the concentration scale where inhibition reaches its midpoint – against Adenosine receptor A2b [2] is over 1000 nM. For the same compound, the Ki at Adenosine receptor A2a [4], at Adenosine receptor A1 and at Adenosine receptor A3 [5] was over 1000 nM each time.

In the case of `CCCn1cc2nc(NC(=O)Nc3ccc(OC)cc3)n3nc(-c4ccco4)nc3c2c1`, the IC50 came to 906 nM on Adenosine receptor A2b [2] and 50 nM at Adenosine receptor A3 [8]. Besides, the Ki (commonly the dissociation constant of the complex between target and ligand, obtained from inhibition or displacement) came out at 200 nM on Adenosine receptor A2a [4], 743 nM at Adenosine receptor A1 and 10 nM on Adenosine receptor A3 [5].

`Cn1cc2nc(NC(=O)Nc3ccncc3)n3nc(-c4ccco4)nc3c2c1`: the IC50 on Adenosine receptor A2b [2] was over 1000 nM. In addition, the Ki at Adenosine receptor A2a [4] is over 1000 nM; at Adenosine receptor A1, 355 nM; on Adenosine receptor A3 [5], 111 nM. Also, the values for the inhibition (in test [6]; at Adenosine receptor A2a [7]) were 8% and 13%, respectively.

At Adenosine receptor A2b [2], `COc1ccc(NC(=O)Nc2nc3cn(CCCc4ccccc4)nc3c3nc(-c4ccco4)nn23)cc1` came in with an IC50 of over 1000 nM. Moreover, the results for the inhibition (in test [3]; in test [6]; on Adenosine receptor A2a [7]) were 35%, 31% and 31%, respectively. In addition, the Ki was over 1000 nM on Adenosine receptor A2a [4], over 1000 nM at Adenosine receptor A1 and 815 nM at Adenosine receptor A3 [5].

On to `CCCn1cc2nc(NC(=O)Nc3ccc(OC)cc3)n3nc(-c4ccco4)nc3c2n1`, for which the IC50 against Adenosine receptor A2b [2] stood at 863 nM; on Adenosine receptor A3 [8], 250 nM. Also, the Ki at Adenosine receptor A2a [4] was determined as 208 nM; on Adenosine receptor A1, 240 nM; at Adenosine receptor A3 [5], 50 nM.

Take `COc1ccc(NC(=O)Nc2nc3cnn(CCCc4ccccc4)c3c3nc(-c4ccco4)nn23)cc1`: the inhibition in test [1] came to 25%; in [3] it was 38%; in test [6] it was 32%; at Adenosine receptor A2a [7] it was 32%. At Adenosine receptor A2b [2], this compound yielded an IC50 of over 1000 nM. Besides, the Ki at Adenosine receptor A2a [4], on Adenosine receptor A1 and on Adenosine receptor A3 [5] was over 1000 nM in each case.

For `CCCn1ncc2nc(N)n3nc(-c4ccco4)nc3c21`, the values for the IC50 against Adenosine receptor A2b [2] and on Adenosine receptor A3 [8] were 40 nM and 500 nM, respectively. Moreover, the Ki on Adenosine receptor A2a [4] was found to be 12 nM; on Adenosine receptor A1, 14 nM; on Adenosine receptor A3 [5], 83 nM.

In turn, `COc1ccc(NC(=O)Nc2nc3cn(CCCc4ccccc4)cc3c3nc(-c4ccco4)nn23)cc1` returned an IC50 at Adenosine receptor A2b [2] of over 1000 nM. Further, the values for the Ki on Adenosine receptor A2a [4], on Adenosine receptor A1 and at Adenosine receptor A3 [5] were 130 nM, 210 nM and 13 nM, respectively. Further, the inhibition in [6] came out at 12%.

In the case of `Nc1nc2c(cnn2CCCc2ccccc2)c2nc(-c3ccco3)nn12` [SCH-63390], the results for the Ki on Adenosine receptor A2b [9] and at Adenosine receptor A3 [5] were over 10 µM and over 10000 nM, respectively.

In the case of `COc1ccc(NC(=O)Nc2nc3cn(C)cc3c3nc(-c4ccco4)nn23)cc1`, the IC50 was found to be 838 nM against Adenosine receptor A2b [2] and 75 nM on Adenosine receptor A3 [8]. The Ki at Adenosine receptor A2a [4] is 500 nM; at Adenosine receptor A1, 800 nM; at Adenosine receptor A3 [5] it was 15 nM.

Consider `Cn1ncc2nc(N3CCN(c4ccccc4)CC3)n3nc(-c4ccco4)nc3c21`, for which the inhibition turned out to be 1% in test [1], 8% in [3], 5% in [6] and 9% on Adenosine receptor A2a [7]. On Adenosine receptor A2b [2], this compound came in with a concentration for half-maximal inhibition (IC50) of over 1000 nM. The Ki at Adenosine receptor A2a [4], on Adenosine receptor A1 and at Adenosine receptor A3 [5] was over 1000 nM each time.

As for `CN1CCN(c2nc3cnn(C)c3c3nc(-c4ccco4)nn23)CC1`, the inhibition in [1] is 1%; in test [3] it was 5%; in test [6], 2%; on Adenosine receptor A2a [7], 2%. Also, the IC50 against Adenosine receptor A2b [2] was over 1000 nM. The Ki on Adenosine receptor A2a [4], at Adenosine receptor A1 and at Adenosine receptor A3 [5] was over 1000 nM throughout.

Source of the values: ChEMBL document CHEMBL1932966, “Pyrrolo- and pyrazolo-[3,4-e][1,2,4]triazolo[1,5-c]pyrimidines as adenosine receptor antagonists” (Bioorg Med Chem, 2012).
